Source: ChEMBL document CHEMBL1123203, “Metal complexes of mitomycins” (1986)

Columns and labels:
P388 [1] = test: (§1) Activity against P-388 murine leukemia cells expressed as average weight change at a dose of 12.8 mg/kg per inj.; type: functional, Mus musculus
P388 [2] = test: Activity against P-388 murine leukemia cells expressed as median survival time (MST treated/MST control) at a dose of 25.6 mg/kg per inj.; type: functional, Mus musculus
Outline: (§2)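 P-388 leukemia in vivo: 10^6 ascites cells implanted ip into female CDF1 mice. Six mice per mitosane dose, 10 saline-injected controls, and a concurrent mitomycin C group of six mice per dose. Median survival time recorded; %T/C = MST treated/MST control × 100. 30-day survivors counted. Minimum effective dose set at %T/C 125.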

P388 [3] = test: (§3) Activity against P-388 murine leukemia cells expressed as average weight change at a dose of 25.6 mg/kg per inj.; type: functional, Mus musculus
P388 [4] = test: Activity against P-388 murine leukemia cells expressed as median survival time (MST treated/MST control) at a dose of 12.8 mg/kg per inj.; type: functional, Mus musculus; outline: as §2
P388 [5] = test: Activity against P-388 murine leukemia cells expressed as median survival time (MST treated/MST control) at a dose of 6.4 mg/kg per inj.; type: functional, Mus musculus; outline: as §2
P388 [6] = test: (§4) Activity against P-388 murine leukemia cells expressed as average weight change at a dose of 6.4 mg/kg per inj.; type: functional, Mus musculus
P388 [7] = test: Activity against P-388 murine leukemia cells at a dose of 4.8 mg/kg per inj.; type: functional, Mus musculus; outline: as §2
P388 [8] = test: (§5) Activity against P-388 murine leukemia cells expressed as average weight change at a dose of 3.2 mg/kg per inj.; type: functional, Mus musculus
P388 [9] = test: Activity against P-388 murine leukemia cells expressed as median survival time (MST treated/MST control) at a dose of 1.6 mg/kg per inj.; type: functional, Mus musculus; outline: as §2
P388 [10] = test: Activity against P-388 murine leukemia cells expressed as average weight change at a dose of 1.6 mg/kg per inj.; type: functional, Mus musculus
P388 [11] = test: Activity against P-388 murine leukemia cells expressed as median survival time (MST treated/MST control) at a dose of 3.2 mg/kg per inj.; type: functional, Mus musculus; outline: as §2
P388 [12] = test: Activity against P-388 murine leukemia cells at a dose of 3.2 mg/kg per inj.; type: functional, Mus musculus; outline: as §2
P388 [13] = test: as §3; type: functional, organism-based; settings: Mus musculus
Outline: (§6)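 P-388 leukemia in vivo: 10^6 ascites cells implanted ip in female CDF1 mice. Six mice per dose level; 10 saline-injected controls. A parallel group of six mice per dose received mitomycin C in the same experiment as a reference. Tested at Bristol-Myers.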

P388 [14] = test: as §4; type: functional, organism-based; settings: Mus musculus; outline: as §6
P388 [15] = test: as §5; type: functional, organism-based; settings: Mus musculus; outline: as §6
P388 [16] = test: as §1; type: functional, organism-based; settings: Mus musculus; outline: as §6
P388 [17] = test: Activity against P-388 murine leukemia celLS at a dose of 3.2 mg/kg per inj.; type: functional, Mus musculus; outline: as §2
P388 [18] = test: Activity against P-388 murine leukemia cells expressed as median survival time (MST treated/MST control) at a dose of 4.8 mg/kg per inj.; type: functional, Mus musculus; outline: as §2
P388 [19] = test: Activity against P-388 murine leukemia cells expressed as average weight change at a dose of 0.4 mg/kg per inj.; type: functional, Mus musculus
P388 [20] = test: Activity against P-388 murine leukemia cells expressed as median survival time (MST treated/MST control) at a dose of 0.2 mg/kg per inj.; type: functional, Mus musculus; outline: as §2
P388 [21] = test: Activity against P-388 murine leukemia cells expressed as average weight change at a dose of 0.8 mg/kg per inj.; type: functional, Mus musculus
P388 [22] = test: Activity against P-388 murine leukemia cells expressed as average weight change at a dose of 0.2 mg/kg per inj.; type: functional, Mus musculus
P388 [23] = test: Activity against P-388 murine leukemia cells expressed as median survival time (MST treated/MST control) at a dose of 0.4 mg/kg per inj.; type: functional, Mus musculus; outline: as §2
P388 [24] = test: Activity against P-388 murine leukemia cells expressed as median survival time (MST treated/MST control) at a dose of 0.8 mg/kg per inj.; type: functional, Mus musculus; outline: as §2

## COC1c2c(COC(N)=O)c3c(n2CC1N)C(=O)C(C)=C(N)C3=O.Cl (stereo not given)
P388 [1]
  Activity: 0.4 g
P388 [2]
  MST: 130
P388 [3]
  Activity: 0.6 g
P388 [4]
  MST: 115
P388 [5]
  MST: 110
P388 [6]
  Activity: 1.9 g
P388 [7]
  T/C: >165%

## COC1c2c(COC(=N)[O-])c3c(n2CC1N)C(=O)C(C)=C(N)C3=O.Cl.[Zn+] (stereo not given)
P388 [8]
  Activity: 2 g
P388 [9]
  MST: 122
P388 [1]
  Activity: 0.4 g
P388 [2]
  MST: 178
P388 [10]
  Activity: 0.5 g
P388 [11]
  MST: 139
P388 [3]
  Activity: -0.7 g
P388 [4]
  MST: 144
P388 [5]
  MST: 133
P388 [12]
  T/C: 194%
P388 [6]
  Activity: 0.7 g

## 2-amino-9-(2-carbamoyloxomethyl)-1-methoxy-6-methyl-5,8-dioxo-2,3,5,8-tetrahydro-1H-pyrrolo[1,2-a]indol-7-yl(dichlorocopper)ammonium; Copper chloride
P388 [13]
  Activity: -3.1 g
P388 [14]
  Activity: 0.8 g
P388 [15]
  Activity: 0.9 g
P388 [11]; Mus musculus
  MST: 100
P388 [4]; Mus musculus
  MST: 100
P388 [5]; Mus musculus
  MST: 100
P388 [16]
  Activity: 0.3 g
P388 [12]; Mus musculus
  T/C: 100%

## CO[C@@]12[C@H](COC(N)=O)C3=C(C(=O)C(C)=C(NCCc4ccccn4)C3=O)N1C[C@@H]1N[C@@H]12.Cl.Cl.[Zn+2]
P388 [8]
  Activity: 0.1 g
P388 [9]
  MST: 122
P388 [1]
  Activity: -0.4 g
P388 [2]
  MST: 161
P388 [10]
  Activity: 0.8 g
P388 [11]
  MST: 133
P388 [3]
  Activity: -1.3 g
P388 [4]
  MST: 156
P388 [5]
  MST: 139
P388 [17]
  T/C: 194%
P388 [6]
  Activity: -0.6 g

## 3-[6-(1,1-copperdichloro-1H,2H,3H,4H-pyrido[1,2-c]pyrimidin-9-ium-2-yl)-8a-methoxy-5-methyl-4,7-dioxo-(8aR)-1,1a,2,4,7,8,8a,8b-octahydroazireno[3',2':3,4]pyrrolo[1,2-a]indol-8-yl]methyloxocarboxamide
P388 [13]
  av wt change: -1.4 g
P388 [2]; Mus musculus
  MST: 128
P388 [4]; Mus musculus
  MST: 122
P388 [16]
  av wt change: 0.2 g

## CO[C@@]12[C@H](COC(N)=O)C3=C(C(=O)C(C)=C(NCCN4CCNCC4)C3=O)N1C[C@@H]1N[C@@H]12.Cl.Cl.[Zn+2]
P388 [1]
  Activity: 1.2 g
P388 [2]
  MST: 100
P388 [3]
  Activity: -0.6 g
P388 [4]
  MST: 90
P388 [18]
  T/C: 213%

## CO[C@@]12C(COC(N)=O)C3=C(C(=O)C(C)=C(NCCc4ccccn4)C3=O)N1CC1NC12 (stereo not given in full)
P388 [8]
  Activity: -0.9 g
P388 [9]
  MST: 163
P388 [1]
  Activity: -1.8 g
P388 [2]
  MST: >375
P388 [10]
  Activity: -0.4 g
P388 [19]
  Activity: -0.6 g
P388 [11]
  MST: 163
P388 [20]
  MST: 125
P388 [3]
  Activity: -2.7 g
P388 [4]
  MST: 256
P388 [21]
  Activity: -0.3 g
P388 [5]
  MST: 213
P388 [22]
  Activity: -0.5 g
P388 [23]
  MST: 125
P388 [24]
  MST: 138
P388 [12]
  T/C: 319%
P388 [6]
  Activity: -1.1 g

## CO[C@@]12C(COC(N)=O)C3=C(C(=O)C(C)=C(NCCN4CCNCC4)C3=O)N1CC1NC12 (stereo not given in full)
P388 [1]
  Activity: 1.2 g
P388 [2]
  MST: 138
P388 [3]
  Activity: -0.6 g
P388 [4]
  MST: 125
P388 [5]
  MST: 113
P388 [18]
  T/C: 213%
P388 [6]
  Activity: 2.1 g

## Platinium II Complex N7-[2-(2-Pyridyl)ethyl]mitomycin C
P388 [1]; Mus musculus
  Activity: 0.5 g
P388 [2]; Mus musculus
  MST: 125
P388 [3]; Mus musculus
  Activity: -0.2 g
P388 [4]; Mus musculus
  MST: 110
P388 [18]; Mus musculus
  T/C: 230%
